Test results as given in ChEMBL document CHEMBL1151705, “Novel azalides derived from 16-membered macrolides. Part II: Isolation of the linear 9-formylcarboxylic acid and its sequential macrocyclization with an amino alcohol or an azidoamine” (2008).
Values after ≈ are worked out from the molar mass of the structure shown.

Legend:
Type in all cases: functional
[1] = system: Streptococcus pneumoniae; assay: Antimicrobial activity against Streptococcus pneumoniae 8 expressing inducible ermB after 20 hrs by agar dilution method; details: Streptococcus pneumoniae, 20 h; read-out: MIC
In short: (§1)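 Streptococci, H. influenzae and M. catarrhalis were precultured on blood agar plates. Suspensions of about 10⁶ CFU/ml were inoculated onto sensitivity disk agar supplemented with 5% horse blood and incubated at 37 °C for 20 h. MIC was read as the lowest drug concentration with no visible growth.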

[2] = system: Streptococcus pneumoniae; assay: Antimicrobial activity against Streptococcus pneumoniae 9 expressing mefA after 20 hrs by agar dilution method; details: Streptococcus pneumoniae, 20 h; read-out: MIC; in short: as §1
[3] = system: Streptococcus pneumoniae; assay: Antimicrobial activity against Streptococcus pneumoniae 10 expressing mefA after 20 hrs by agar dilution method; details: Streptococcus pneumoniae, 20 h; read-out: MIC; in short: as §1
[4] = system: Streptococcus pyogenes; assay: Antimicrobial activity against drug-susceptible Streptococcus pyogenes 1 after 20 hrs by agar dilution method; details: Streptococcus pyogenes, 20 h; read-out: MIC; in short: as §1
[5] = system: Streptococcus pyogenes; assay: Antimicrobial activity against Streptococcus pyogenes 2 constitutively expressing ermB after 20 hrs by agar dilution method; in short: as §1
[6] = system: Streptococcus pyogenes; assay: Antimicrobial activity against Streptococcus pyogenes 3 expressing mefA after 20 hrs by agar dilution method; details: Streptococcus pyogenes, 20 h; read-out: MIC; in short: as §1
[7] = system: Moraxella catarrhalis; assay: Antimicrobial activity against drug-susceptible Moraxella catarrhalis 1 after 20 hrs by agar dilution method; details: Moraxella catarrhalis, 20 h; read-out: MIC; in short: as §1
[8] = system: Moraxella catarrhalis; assay: Antimicrobial activity against drug-susceptible Moraxella catarrhalis 2 after 20 hrs by agar dilution method; details: Moraxella catarrhalis, 20 h; read-out: MIC; in short: as §1
[9] = system: Haemophilus influenzae; assay: Antimicrobial activity against drug-susceptible Haemophilus influenzae 1 after 20 hrs by agar dilution method; details: Haemophilus influenzae, 20 h; read-out: MIC; in short: as §1
[10] = system: Haemophilus influenzae; assay: Antimicrobial activity against drug-susceptible Haemophilus influenzae 2 after 20 hrs by agar dilution method; details: Haemophilus influenzae, 20 h; read-out: MIC; in short: as §1
[11] = system: Haemophilus influenzae; assay: Antimicrobial activity against drug-susceptible Haemophilus influenzae 3 after 20 hrs by agar dilution method; details: Haemophilus influenzae, 20 h; read-out: MIC; in short: as §1
[12] = system: Haemophilus influenzae; assay: Antimicrobial activity against drug-susceptible Haemophilus influenzae 4 after 20 hrs by agar dilution method; details: Haemophilus influenzae, 20 h; read-out: MIC; in short: as §1
[13] = system: Staphylococcus aureus; assay: Antimicrobial activity against drug-susceptible Staphylococcus aureus 209P JC-1 after 20 hrs by agar dilution method; details: Staphylococcus aureus, 209P, 20 h; read-out: MIC
In short: (§2)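 Agar dilution MIC. S. aureus seed culture was grown in sensitivity test broth. Cell suspension (about 10⁶ CFU/ml) was inoculated onto sensitivity disk agar with 5% horse blood and incubated at 37 °C for 20 h. MIC was the lowest drug concentration that prevented visible growth.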

[14] = system: Staphylococcus aureus; assay: Antimicrobial activity against drug-susceptible Staphylococcus aureus 2 after 20 hrs by agar dilution method; details: Staphylococcus aureus, 20 h; read-out: MIC; in short: as §2
[15] = system: Staphylococcus aureus; assay: Antimicrobial activity against drug-susceptible Staphylococcus aureus 3 after 20 hrs by agar dilution method; details: Staphylococcus aureus, 20 h; read-out: MIC; in short: as §2
[16] = system: Staphylococcus aureus; assay: Antimicrobial activity against Staphylococcus aureus 4 constitutively expressing ermA after 20 hrs by agar dilution method; in short: as §2
[17] = system: Staphylococcus aureus; assay: Antimicrobial activity against Staphylococcus aureus 5 expressing inducible ermB after 20 hrs by agar dilution method; details: Staphylococcus aureus, 20 h; read-out: MIC; in short: as §2
[18] = system: Streptococcus pneumoniae; assay: Antimicrobial activity against drug-susceptible Streptococcus pneumoniae DP1 Type1 after 20 hrs by agar dilution method; details: Streptococcus pneumoniae, 20 h; read-out: MIC; in short: as §1
[19] = system: Streptococcus pneumoniae; assay: Antimicrobial activity against drug-susceptible Streptococcus pneumoniae 2 after 20 hrs by agar dilution method; details: Streptococcus pneumoniae, 20 h; read-out: MIC; in short: as §1
[20] = system: Streptococcus pneumoniae; assay: Antimicrobial activity against Streptococcus pneumoniae 5 constitutively expressing ermB/mefA after 20 hrs by agar dilution method; details: Streptococcus pneumoniae, 20 h; read-out: MIC; in short: as §1
[21] = system: Streptococcus pneumoniae; assay: Antimicrobial activity against Streptococcus pneumoniae 6 constitutively expressing ermB after 20 hrs by agar dilution method; details: Streptococcus pneumoniae, 20 h; read-out: MIC; in short: as §1
[22] = system: Streptococcus pneumoniae; assay: Antimicrobial activity against Streptococcus pneumoniae 7 expressing inducible ermB after 20 hrs by agar dilution method; details: Streptococcus pneumoniae, 20 h; read-out: MIC; in short: as §1
[23] = system: Staphylococcus aureus; assay: Antimicrobial activity against Staphylococcus aureus 6 expressing inducible ermB after 20 hrs by agar dilution method; in short: as §2

Row | MIC [1] | MIC [2] | MIC [3] | MIC [4] | MIC [5] | MIC [6] | MIC [7] | MIC [8] | MIC [9] | MIC [10] | MIC [11] | MIC [12] | MIC [13] | MIC [14] | MIC [15] | MIC [16] | MIC [17] | MIC [18] | MIC [19] | MIC [20] | Structure (SMILES) | also measured
1 | 16 µg/mL (≈ 16.6 µM) | 0.25 µg/mL (≈ 0.259 µM) | 0.25 µg/mL (≈ 0.259 µM) | 0.13 µg/mL (≈ 0.135 µM) | > 128 µg/mL | 0.5 µg/mL (≈ 0.519 µM) | 0.13 µg/mL (≈ 0.135 µM) | 0.25 µg/mL (≈ 0.259 µM) | 8 µg/mL (≈ 8.3 µM) | 0.5 µg/mL (≈ 0.519 µM) | 2 µg/mL (≈ 2.07 µM) | 4 µg/mL (≈ 4.15 µM) | 0.25 µg/mL (≈ 0.259 µM) | 1 µg/mL (≈ 1.04 µM) | 0.25 µg/mL (≈ 0.259 µM) | > 128 µg/mL | 0.25 µg/mL (≈ 0.259 µM) | 0.13 µg/mL (≈ 0.135 µM) | 0.25 µg/mL (≈ 0.259 µM) | > 128 µg/mL | CCOC(=O)[C@H]1[C@H](C)O[C@@H](O[C@H]2[C@H](N(C)C)[C@@H](O)[C@H](O[C@H]3[C@@H](CC=O)C[C@@H](C)[C@@H](O)CN(CCCCc4ccccc4)CCCNC(=O)C[C@@H](OC(=O)CC)[C@@H]3OC)O[C@@H]2C)C[C@@]1(C)OC(C)=O | MIC [21]: > 128 µg/mL; MIC [22]: 16 µg/mL (≈ 16.6 µM); MIC [23]: 0.5 µg/mL (≈ 0.519 µM)
2 | 1 µg/mL (≈ 1.01 µM) | 0.13 µg/mL (≈ 0.131 µM) | 0.06 µg/mL (≈ 0.0604 µM) | 0.13 µg/mL (≈ 0.131 µM) | 64 µg/mL (≈ 64.4 µM) | 0.25 µg/mL (≈ 0.252 µM) | 0.25 µg/mL (≈ 0.252 µM) | 0.5 µg/mL (≈ 0.503 µM) | 32 µg/mL (≈ 32.2 µM) | 0.5 µg/mL (≈ 0.503 µM) | 8 µg/mL (≈ 8.05 µM) | 16 µg/mL (≈ 16.1 µM) | 0.25 µg/mL (≈ 0.252 µM) | 1 µg/mL (≈ 1.01 µM) | 0.25 µg/mL (≈ 0.252 µM) | > 128 µg/mL | 0.25 µg/mL (≈ 0.252 µM) | 0.06 µg/mL (≈ 0.0604 µM) | 0.06 µg/mL (≈ 0.0604 µM) | > 128 µg/mL | CCOC(=O)[C@H]1[C@H](C)O[C@@H](O[C@H]2[C@H](N(C)C)[C@@H](O)[C@H](O[C@H]3[C@@H](CC=O)C[C@@H](C)[C@@H](O)CN(CCCCc4ccccc4)CCC[C@@H](C)OC(=O)C[C@@H](OC(=O)CC)[C@@H]3OC)O[C@@H]2C)C[C@@]1(C)OC(C)=O | MIC [21]: 64 µg/mL (≈ 64.4 µM); MIC [22]: 1 µg/mL (≈ 1.01 µM); MIC [23]: 0.5 µg/mL (≈ 0.503 µM)
3 | 32 µg/mL (≈ 31.8 µM) | 0.5 µg/mL (≈ 0.496 µM) | 0.25 µg/mL (≈ 0.248 µM) | 0.25 µg/mL (≈ 0.248 µM) | > 128 µg/mL | 0.25 µg/mL (≈ 0.248 µM) | 0.25 µg/mL (≈ 0.248 µM) | 0.5 µg/mL (≈ 0.496 µM) | > 128 µg/mL | 2 µg/mL (≈ 1.99 µM) | 4 µg/mL (≈ 3.97 µM) | 8 µg/mL (≈ 7.94 µM) | 0.5 µg/mL (≈ 0.496 µM) | 1 µg/mL (≈ 0.993 µM) | 0.5 µg/mL (≈ 0.496 µM) | > 128 µg/mL | 0.5 µg/mL (≈ 0.496 µM) | 0.25 µg/mL (≈ 0.248 µM) | 0.25 µg/mL (≈ 0.248 µM) | > 128 µg/mL | CCOC(=O)[C@H]1[C@H](C)O[C@@H](O[C@H]2[C@H](N(C)C)[C@@H](O)[C@H](O[C@H]3[C@@H](CC=O)C[C@@H](C)[C@@H](OC(C)=O)CN(CCCCc4ccccc4)CCCOC(=O)C[C@@H](OC(=O)CC)[C@@H]3OC)O[C@@H]2C)C[C@@]1(C)OC(C)=O | MIC [22]: 8 µg/mL (≈ 7.94 µM); MIC [23]: 1 µg/mL (≈ 0.993 µM)
4 | 16 µg/mL (≈ 15.9 µM) | 0.5 µg/mL (≈ 0.497 µM) | 0.5 µg/mL (≈ 0.497 µM) | 0.5 µg/mL (≈ 0.497 µM) | > 128 µg/mL | 2 µg/mL (≈ 1.99 µM) | 1 µg/mL (≈ 0.994 µM) | 2 µg/mL (≈ 1.99 µM) | > 128 µg/mL | 8 µg/mL (≈ 7.95 µM) | > 128 µg/mL | 16 µg/mL (≈ 15.9 µM) | 1 µg/mL (≈ 0.994 µM) | 2 µg/mL (≈ 1.99 µM) | 1 µg/mL (≈ 0.994 µM) | > 128 µg/mL | 0.5 µg/mL (≈ 0.497 µM) | 0.13 µg/mL (≈ 0.129 µM) | 0.5 µg/mL (≈ 0.497 µM) | > 128 µg/mL | CCOC(=O)[C@H]1[C@H](C)O[C@@H](O[C@H]2[C@H](N(C)C)[C@@H](O)[C@H](O[C@H]3[C@@H](CC=O)C[C@@H](C)[C@@H](OC(C)=O)CN(C)CCN(CCCCc4ccccc4)C(=O)C[C@@H](OC(=O)CC)[C@@H]3OC)O[C@@H]2C)C[C@@]1(C)OC(C)=O | MIC [21]: > 128 µg/mL; MIC [22]: 16 µg/mL (≈ 15.9 µM); MIC [23]: 1 µg/mL (≈ 0.994 µM)
